Source: PubChem BioAssay (Sanford-Burnham Center for Chemical Genomics)
HKDC1 act = HKDC1 hexokinase activators, primary screen, biochemical, fluorescence, uHTS. recombinant HKDC1, G6PDH/diaphorase resazurin fluorescence; stronger effect = lower value. activity change, negative = activation, % at 20 µM. 0.056% of 340,000 active;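 active = activation of 40% or more at 20 µM, a change of -40% or lower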
Target sequence (Q2TB90 whole entry, looked up): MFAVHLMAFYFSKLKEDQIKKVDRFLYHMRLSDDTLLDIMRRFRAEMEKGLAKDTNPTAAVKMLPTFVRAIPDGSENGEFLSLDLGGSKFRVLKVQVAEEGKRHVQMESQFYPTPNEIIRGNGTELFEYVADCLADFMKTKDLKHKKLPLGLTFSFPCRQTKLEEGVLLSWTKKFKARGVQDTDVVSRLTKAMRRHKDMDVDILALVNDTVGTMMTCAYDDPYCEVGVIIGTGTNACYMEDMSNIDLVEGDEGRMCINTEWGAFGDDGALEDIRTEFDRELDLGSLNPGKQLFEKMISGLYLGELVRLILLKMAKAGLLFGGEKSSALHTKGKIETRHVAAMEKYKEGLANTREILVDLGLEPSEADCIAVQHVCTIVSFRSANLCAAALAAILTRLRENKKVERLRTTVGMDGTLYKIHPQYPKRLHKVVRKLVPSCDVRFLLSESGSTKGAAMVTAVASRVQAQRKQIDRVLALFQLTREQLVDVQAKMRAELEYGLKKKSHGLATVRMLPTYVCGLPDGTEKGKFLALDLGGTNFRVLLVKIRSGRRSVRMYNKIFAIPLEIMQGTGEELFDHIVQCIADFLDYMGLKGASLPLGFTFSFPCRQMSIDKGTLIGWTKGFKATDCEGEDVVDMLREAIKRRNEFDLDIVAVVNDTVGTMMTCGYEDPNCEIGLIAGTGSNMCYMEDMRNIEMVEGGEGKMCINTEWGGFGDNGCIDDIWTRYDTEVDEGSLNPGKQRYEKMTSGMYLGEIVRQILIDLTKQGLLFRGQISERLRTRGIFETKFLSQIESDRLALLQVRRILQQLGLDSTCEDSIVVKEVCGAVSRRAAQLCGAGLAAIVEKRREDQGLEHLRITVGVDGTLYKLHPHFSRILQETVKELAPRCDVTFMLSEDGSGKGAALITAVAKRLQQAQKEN
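Material: in-house human HKDC1 enzyme, G6PDH and diaphorase coupling enzymes | Quantity: HKDC1 at 5 µg/mL final | Medium: Tris buffer at pH 8.0 containing MgCl2 | Compound dosing: 20 µM single dose | Schedule: 90 min reaction at room temperature, dark | Measured by: Resorufin fluorescence, 525/613 nm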
The depositor's hits bear a star. A selection follows.

SMILES | HKDC1 act
CNc1sc(C(=O)c2ccc(F)cc2)c(N)c1-c1nc2ccccc2s1 | -45*
Cc1oc2c(c1C(=O)c1ccccc1)C(=O)C(=O)c1ccccc1-2 | 42
O=C1NN(c2ccc(F)c(Cl)c2)C(=O)/C1=C\c1cccc(OC(=O)c2cccs2)c1 | 44
Cc1cc(NC(=S)NC(=O)c2ccccc2)ccc1-c1cc2ccccc2oc1=O | -47*
COc1ccc(C(=O)/C=C/c2ccsc2)cc1CSCC(=O)O | 36
O=C(N/N=C1/C(=O)c2cccc3cccc1c23)c1ccc(Cl)cc1 | 43
COCc1cc(C2C(C(=O)c3ccco3)=C(O)C(=O)N2CCOCCO)ccc1O (stereo not drawn) | 35
COC(=O)c1ccc(CCc2cc(O)c(Br)cc2O)cc1 | 69
Cc1ccc2cc(C=C(C#N)C#N)c(N3CCCCC3)nc2c1 | 41
O=C(OCC(=O)N1CCN(C(=O)c2ccco2)CC1)c1cc(-c2ccco2)nc2ccccc12 | 37
C=CC(=O)N1C/C(=C/c2ccccc2)C(=O)/C(=C\c2ccccc2)C1 | 38
O=S(=O)(/N=C/c1c(O)ccc2ccccc12)c1ccccc1 | 44
COc1cc(/C=C2\SC(c3ccccc3)=NC2=O)cc(Cl)c1O | 49
CC(C)(C)c1nnc(N/N=C/c2cc(Br)ccc2O)n(N)c1=O | -43*
CC(=O)NC1C(=O)N(CCN2CCOCC2)c2ccc(Cl)cc21 (stereo not drawn) | 82
Cc1ccc(C(=O)/C=C/c2cc(Br)cc(Br)c2O)o1 | 36
CC(=NNC(=S)Nc1cccc(Cl)c1)c1ccccn1 | -46*
O=c1c2ccccc2nc2n1CCC2 | 82
O=C1C(Cl)=C(N2CCN(c3ccccc3[N+](=O)[O-])CC2)C(=O)c2ccccc21 | 40
Cc1ccc(C)c(-n2nnnc2Sc2nnnn2-c2ccccc2)c1 | 47
CCc1ccc(S(=O)(=O)/N=C2\C=C(Nc3cccc(C(=O)O)c3)C(=O)c3ccccc32)cc1 | 53
O=C(O)c1cccc(-n2cccc2/C=C2/NC(=O)N(c3ccc(Cl)cc3)C2=O)c1 | 61
COc1cc(OC)cc(C(=O)NC(=S)NNC(=O)c2cnccn2)c1 | -42*
CCN(CC)C(=O)c1ccc(C(=O)c2c(C)cc(C)cc2C)cc1 | 39
CCOC(=O)c1c(C)[nH]c(C2=NNC(=Nc3ccccc3)SC2)c1C | -306*
SMILES | HKDC1 act
Cc1cccc(-n2c3nc(=O)[nH]c(=O)c-3cc3cc([N+](=O)[O-])ccc32)c1 | 42
O=C(c1ccccc1)c1n[nH]c(-c2ccccc2)cc1=O | -42*
CCOC(=O)c1c(C)[nH]c(C2=NNC(=Nc3ccc(OCC)cc3)SC2)c1C | -137*
CC(=O)n1cc(N(C(=O)CCl)c2ccc(C)cc2)c2ccccc21 | 41
CN(C)c1ncc(C2=C(Cl)C(=O)C(N3CCCC3)=C(Cl)C2=O)s1 | 35
Cc1cc(C(F)F)n2ncc(C(=O)NCCc3ccc(Cl)cc3)c2n1 | 39
O=C1C(O)=CC(=C(c2ccccc2)c2ccccc2)c2ccccc21 | 78
NC(=S)N=Nc1c(O)cc(O)c2[nH]c(=O)ccc12 | 35
O=C1OC(c2ccc3ccccc3c2O)(c2ccc3ccccc3c2O)c2ccccc21 | 36
CC(C)c1ccc(S(=O)(=O)/N=C2/C=C(Sc3ncn[nH]3)C(=O)c3ccccc32)cc1 | 64
CCOC(=O)C1=C(Cc2ccc(F)cc2)C(=O)c2ccccc2C1=O | 73
COC(=O)CCC(=O)OC1(C)C(=O)C2=COC(c3ccc(OC)cc3)=CC2=C(Br)C1=O (stereo not drawn) | 37
CC(NC(=O)c1sc2cc([N+](=O)[O-])ccc2c1Cl)C(C)(C)C (stereo not drawn) | -76*
O=C(NNC(=S)Nc1ccc(Cl)c(Cl)c1)c1ccccn1 | -57*
CCOP(=O)(c1ccc(N(C)C)cc1)C(O)c1ccc(OC)cc1 (stereo not drawn) | 56
CC(=O)Oc1cccc2c1C(=O)C1CC=CC(OC(C)=O)C1C2=O (stereo not drawn) | -45*
Cc1nc2c3cc(F)ccc3n(Cc3ccccc3)c2s1 | -60*
CN(C)S(=O)(=O)c1cccc(N=C2NN=C(c3ccccc3)CS2)c1 | -281*
Cn1nccc1C(=O)N1CCN(c2cccc(Cl)c2)CC1 | 39
O=C(C1=C(c2ccccc2)C(=O)c2ccccc2C1=O)c1ccccc1 | 58
Cc1ccc(NC2=C/C(=N\S(=O)(=O)c3cccs3)c3ccccc3C2=O)c(C)c1 | 40
O/C=c1\ccc2cccc3nc(C(F)(F)F)nc1c23 | 40
CN(c1ccc(C(=O)N2CCN(Cc3ccccc3)CC2)cc1)S(=O)(=O)c1ccccc1 | -76*
COC1(NS(=O)(=O)c2ccc(Br)cc2)C(C)=CC(=O)C=C1C | 50
